# According to ChEMBL document CHEMBL3414420, “Synthesis of xanthohumol analogues and discovery of potent thioredoxin reductase inhibitor as potential anticancer agent” (J Med Chem, 2015):
# The source made the active and inactive calls. The rule behind the calls is not given here.
# System: HepG2
# Assay: Cytotoxicity against human HepG2 cells assessed as inhibition of cell proliferation after 72 hrs by MTT assay
# Type: functional, cell-based
# Conditions: HepG2, 72 h
# Procedure, shortened: (§1)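 Cells, 5×10^3 per well, exposed in triplicate at 37 °C; DMSO-only wells as controls (0.1% v/v DMSO in all cell work). After 68 h, MTT (5 mg/mL stock) was added for a further 4 h. Overnight solubilisation at 37 °C in 10% SDS/5% isobutanol/0.1% HCl, then A570 read.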
row,Compound,IC50
1,COc1cc(OC)c(C(=O)/C=C/c2cc(OC)c(OC)cc2OC)c(OC)c1,23.8 µM
2,COc1cc(O)cc(O)c1C(=O)/C=C/c1cccc([N+](=O)[O-])c1,16.3 µM
3,COc1cc(OC)c(C(=O)/C=C/c2ccc(C)cc2)c(OC)c1,18.4 µM
4,COc1ccc(/C=C/C(=O)c2c(OC)cc(O)c(CC=C(C)C)c2O)cc1,32.4 µM
5,COc1ccc(/C=C/C(=O)c2c(O)cc(O)cc2OC)cc1OC,18.5 µM
6,COc1cc(OC)c(C(=O)/C=C/c2ccc(O)cc2)c(OC)c1,37 µM
7,COc1cc(/C=C/C(=O)c2c(OC)cc(OC)cc2OC)cc(OC)c1,9 µM
8,COc1cc(/C=C/C(=O)c2c(OC)cc(O)c(CC=C(C)C)c2O)cc(OC)c1OC,> 50 µM
9,COc1cc(/C=C/C(=O)c2c(O)cc(O)cc2OC)ccc1O,> 50 µM
10,COc1cc(OC)c(OC)cc1/C=C/C(=O)c1c(OC)cc(O)c(CC=C(C)C)c1O,> 50 µM
11,COc1cc(O)c(CC=C(C)C)c(O)c1C(=O)/C=C/c1ccc([N+](=O)[O-])cc1,12.4 µM
12,COc1ccc(/C=C/C(=O)c2c(O)cc(O)cc2OC)cc1,18.1 µM
13,COc1cc(OC)c(C(=O)/C=C/c2ccccc2OC)c(OC)c1,16.3 µM
14,COc1cc(OC)c(C(=O)/C=C/c2ccc(C(F)(F)F)cc2)c(OC)c1,9.7 µM
15,COc1cc(O)c(CC=C(C)C)c(O)c1C(=O)/C=C/c1cccc([N+](=O)[O-])c1,16.6 µM
16,COc1cc(OC)c(C(=O)/C=C/c2ccc(O)c(O)c2)c(OC)c1,27.5 µM
17,COc1cc(O)cc(O)c1C(=O)/C=C/c1ccc(C(F)(F)F)cc1,14.1 µM
18,COc1cc(OC)c(OC)cc1/C=C/C(=O)c1c(O)cc(O)cc1OC,18.7 µM
19,COc1ccc(/C=C/C(=O)c2c(OC)cc(O)c(CC=C(C)C)c2O)c(OC)c1OC,14.8 µM
20,COc1cc(O)c(CC=C(C)C)c(O)c1C(=O)/C=C/c1ccc(C(F)(F)F)cc1,6.5 µM

# System: HeLa
# Assay: Cytotoxicity against human HeLa cells assessed as inhibition of cell proliferation after 72 hrs by MTT assay
# Type: functional, cell-based
# Conditions: not given
# Procedure, shortened: as §1
row,Compound,IC50
1,COc1cc(OC)c(C(=O)/C=C/c2cc(OC)c(OC)cc2OC)c(OC)c1,40.5 µM
2,COc1cc(O)cc(O)c1C(=O)/C=C/c1cccc([N+](=O)[O-])c1,15.5 µM
3,COc1cc(OC)c(C(=O)/C=C/c2ccc(C)cc2)c(OC)c1,17 µM
4,COc1ccc(/C=C/C(=O)c2c(OC)cc(O)c(CC=C(C)C)c2O)cc1,> 50 µM
5,COc1ccc(/C=C/C(=O)c2c(O)cc(O)cc2OC)cc1OC,49.5 µM
6,COc1cc(OC)c(C(=O)/C=C/c2ccc(O)cc2)c(OC)c1,40.6 µM
7,COc1cc(/C=C/C(=O)c2c(OC)cc(OC)cc2OC)cc(OC)c1,9.2 µM
8,COc1cc(/C=C/C(=O)c2c(OC)cc(O)c(CC=C(C)C)c2O)cc(OC)c1OC,> 50 µM
9,COc1cc(/C=C/C(=O)c2c(O)cc(O)cc2OC)ccc1O,> 50 µM
10,COc1cc(OC)c(OC)cc1/C=C/C(=O)c1c(OC)cc(O)c(CC=C(C)C)c1O,> 50 µM
11,COc1cc(O)c(CC=C(C)C)c(O)c1C(=O)/C=C/c1ccc([N+](=O)[O-])cc1,29.7 µM
12,COc1ccc(/C=C/C(=O)c2c(O)cc(O)cc2OC)cc1,47.7 µM
13,COc1cc(OC)c(C(=O)/C=C/c2ccccc2OC)c(OC)c1,19.6 µM
14,COc1cc(OC)c(C(=O)/C=C/c2ccc(C(F)(F)F)cc2)c(OC)c1,5.1 µM
15,COc1cc(O)c(CC=C(C)C)c(O)c1C(=O)/C=C/c1cccc([N+](=O)[O-])c1,16.5 µM
16,COc1cc(OC)c(C(=O)/C=C/c2ccc(O)c(O)c2)c(OC)c1,15.8 µM
17,COc1cc(O)cc(O)c1C(=O)/C=C/c1ccc(C(F)(F)F)cc1,9.5 µM
18,COc1cc(OC)c(OC)cc1/C=C/C(=O)c1c(O)cc(O)cc1OC,37.8 µM
19,COc1ccc(/C=C/C(=O)c2c(OC)cc(O)c(CC=C(C)C)c2O)c(OC)c1OC,> 50 µM
20,COc1cc(O)c(CC=C(C)C)c(O)c1C(=O)/C=C/c1ccc(C(F)(F)F)cc1,6.8 µM

# System: not listed separately
# Assay: Cytotoxicity against human HL60 cells assessed as inhibition of cell proliferation after 72 hrs by MTT assay
# Type: functional, cell-based
# Conditions: HL-60, 72 h
# Procedure, shortened: as §1
row,Compound,IC50
1,COc1cc(O)cc(O)c1C(=O)/C=C/c1cccc([N+](=O)[O-])c1,5.9 µM
2,COc1cc(OC)c(C(=O)/C=C/c2ccc(C(F)(F)F)cc2)c(OC)c1,6.5 µM
3,COc1cc(O)c(CC=C(C)C)c(O)c1C(=O)/C=C/c1ccc(C(F)(F)F)cc1,5.3 µM

# System: not listed separately
# Assay: Cytotoxicity against human […] cells assessed as inhibition of cell proliferation after 72 hrs by MTT assay
# Type: functional, cell-based
# Conditions: not given
# Procedure, shortened: as §1
row,Compound,IC50
1,COc1cc(O)cc(O)c1C(=O)/C=C/c1cccc([N+](=O)[O-])c1,20.1 µM
2,COc1cc(OC)c(C(=O)/C=C/c2ccc(C(F)(F)F)cc2)c(OC)c1,15.7 µM
3,COc1cc(O)c(CC=C(C)C)c(O)c1C(=O)/C=C/c1ccc(C(F)(F)F)cc1,10.7 µM

# System: A549
# Assay: Cytotoxicity against human A549 cells assessed as inhibition of cell proliferation after 72 hrs by MTT assay
# Type: functional, cell-based
# Conditions: A549, 72 h
# Procedure, shortened: as §1
row,Compound,IC50
1,COc1cc(OC)c(C(=O)/C=C/c2cc(OC)c(OC)cc2OC)c(OC)c1,45.1 µM
2,COc1cc(O)cc(O)c1C(=O)/C=C/c1cccc([N+](=O)[O-])c1,36.8 µM
3,COc1cc(OC)c(C(=O)/C=C/c2ccc(C)cc2)c(OC)c1,15 µM
4,COc1ccc(/C=C/C(=O)c2c(OC)cc(O)c(CC=C(C)C)c2O)cc1,38 µM
5,COc1ccc(/C=C/C(=O)c2c(O)cc(O)cc2OC)cc1OC,> 50 µM
6,COc1cc(OC)c(C(=O)/C=C/c2ccc(O)cc2)c(OC)c1,49.4 µM
7,COc1cc(/C=C/C(=O)c2c(OC)cc(OC)cc2OC)cc(OC)c1,10.1 µM
8,COc1cc(/C=C/C(=O)c2c(OC)cc(O)c(CC=C(C)C)c2O)cc(OC)c1OC,> 50 µM
9,COc1cc(/C=C/C(=O)c2c(O)cc(O)cc2OC)ccc1O,> 50 µM
10,COc1cc(OC)c(OC)cc1/C=C/C(=O)c1c(OC)cc(O)c(CC=C(C)C)c1O,14.4 µM
11,COc1cc(O)c(CC=C(C)C)c(O)c1C(=O)/C=C/c1ccc([N+](=O)[O-])cc1,31.2 µM
12,COc1ccc(/C=C/C(=O)c2c(O)cc(O)cc2OC)cc1,> 50 µM
13,COc1cc(OC)c(C(=O)/C=C/c2ccccc2OC)c(OC)c1,19.8 µM
14,COc1cc(OC)c(C(=O)/C=C/c2ccc(C(F)(F)F)cc2)c(OC)c1,14.2 µM
15,COc1cc(O)c(CC=C(C)C)c(O)c1C(=O)/C=C/c1cccc([N+](=O)[O-])c1,15 µM
16,COc1cc(OC)c(C(=O)/C=C/c2ccc(O)c(O)c2)c(OC)c1,8.2 µM
17,COc1cc(O)cc(O)c1C(=O)/C=C/c1ccc(C(F)(F)F)cc1,15.4 µM
18,COc1cc(OC)c(OC)cc1/C=C/C(=O)c1c(O)cc(O)cc1OC,34.2 µM
19,COc1ccc(/C=C/C(=O)c2c(OC)cc(O)c(CC=C(C)C)c2O)c(OC)c1OC,18 µM
20,COc1cc(O)c(CC=C(C)C)c(O)c1C(=O)/C=C/c1ccc(C(F)(F)F)cc1,11.1 µM

# Target: Thioredoxin reductase 1 (Rattus norvegicus) (UniProt O89049)
# Sequence (O89049 whole entry, looked up): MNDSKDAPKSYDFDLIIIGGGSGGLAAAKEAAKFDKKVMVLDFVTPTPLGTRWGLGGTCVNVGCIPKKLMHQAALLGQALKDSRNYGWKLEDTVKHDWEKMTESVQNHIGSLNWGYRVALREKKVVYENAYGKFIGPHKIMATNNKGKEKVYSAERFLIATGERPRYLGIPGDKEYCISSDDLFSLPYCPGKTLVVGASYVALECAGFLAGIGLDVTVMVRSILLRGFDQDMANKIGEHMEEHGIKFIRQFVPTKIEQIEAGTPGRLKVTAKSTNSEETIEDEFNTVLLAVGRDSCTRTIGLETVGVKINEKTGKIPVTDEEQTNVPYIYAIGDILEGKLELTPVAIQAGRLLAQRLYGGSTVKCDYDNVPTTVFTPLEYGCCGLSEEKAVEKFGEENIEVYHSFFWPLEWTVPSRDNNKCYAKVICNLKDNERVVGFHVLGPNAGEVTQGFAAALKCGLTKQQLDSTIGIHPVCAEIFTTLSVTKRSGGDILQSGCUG
# Assay: In vitro inhibition of NADPH-reduced TrxR (unknown origin) after 2 hrs incubation by microplate reader
# Conditions: not given
row,Compound,inhibition
1,COc1cc(O)cc(O)c1C(=O)/C=C/c1cccc([N+](=O)[O-])c1,Active
2,COc1cc(OC)c(C(=O)/C=C/c2ccc(Cl)cc2)c(OC)c1,Active
3,COc1cc(OC)c(C(=O)/C=C/c2ccc(C(F)(F)F)cc2)c(OC)c1,Active
4,COc1cc(O)c(CC=C(C)C)c(O)c1C(=O)/C=C/c1ccc(C(F)(F)F)cc1,Active
